According to ChEMBL document CHEMBL4219055, “Structure-based design, synthesis, and biological evaluation of imidazo[1,2-b]pyridazine-based p38 MAP kinase inhibitors” (Bioorg Med Chem, 2018):
≈ marks a conversion by molar mass, not a printed value.

Columns and labels:
[1] = MRT in Crl:CD(SD) rat at 3 mg/kg, po by LC-MS/MS analysis; type: ADME, organism-based; conditions: in vivo
Procedure, shortened: (§1)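 Rats were dosed i.v. at 0.2 mg/kg and p.o. at 3.0 mg/kg. Oral dosing was a suspension in 0.5% methyl cellulose or in corn oil, depending on the compound. Vd and CL came from i.v. dosing. Values are means of three animals.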

[2] = Clearance in Crl:CD(SD) rat at 0.2 mg/kg, iv by LC-MS/MS analysis; type: ADME, organism-based; conditions: in vivo; procedure, shortened: as §1
[3] = Volume of distribution in Crl:CD(SD) rat at 0.2 mg/kg, iv by LC-MS/MS analysis; type: ADME, organism-based; conditions: in vivo; procedure, shortened: as §1
[4] = Metabolic stability in rat liver microsomes at 1 uM after 20 mins in presence of NADPH by HPLC analysis; type: ADME, microsome
[5] = AUC in Crl:CD(SD) rat at 3 mg/kg, po by LC-MS/MS analysis; type: ADME, organism-based; conditions: in vivo
Procedure, shortened: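 Rats dosed orally at 3.0 mg/kg as a suspension in either 0.5% methyl cellulose or corn oil, depending on the compound. […] AUCpo is reported as ng·h/mL and is the mean of measurements in three animals.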

[6] = Retention time in human liver microsomes at 1 uM by HPLC analysis; type: ADME, microsome
Procedure, shortened: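 Incubated for 30 min with human liver microsomes. Parent and metabolites were analysed by HPLC and LC/MSⁿ, giving retention times, [M+H]⁺ and major fragment ions.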

[7] = Tmax in Crl:CD(SD) rat at 3 mg/kg, po by LC-MS/MS analysis; type: ADME, organism-based; conditions: in vivo; procedure, shortened: as §1
[8] = Oral bioavailability in Crl:CD(SD) rat at 3 mg/kg by LC-MS/MS analysis; type: ADME, organism-based; conditions: in vivo; procedure, shortened: as §1
[9] = Aqueous solubility in pH 6.8 buffer solution by HPLC analysis; type: physicochemical
[10] = Cmax in Crl:CD(SD) rat at 3 mg/kg, po by LC-MS/MS analysis; type: ADME, organism-based; parameters: dose 3 mg/kg, route oral; conditions: in vivo; procedure, shortened: as §1
[11] = Metabolic stability in human liver microsomes at 1 uM after 20 mins in presence of NADPH by HPLC analysis; type: ADME, microsome
[12] = pH 6.8 buffer solution, read-out: solubility

| SMILES | MRT [1] [h] | clearance [2] [mL/min/kg] | Vd [3] [L/kg] | remaining at 20 min, 1 µM [4] [µL/min/mg] | AUC [5] [ng·h/mL] | Retention_time [6] [min] | Tmax [7] [h] | bioavailability [8] [%] | solubility [9, 12] [µg/mL] | Cmax [10] [ng/mL] | Stability [11] [µL/min/mg] | solubility ([9]; buffer) |
| --- | --- | --- | --- | --- | --- | --- | --- | --- | --- | --- | --- | --- |
| Cc1cc(-c2nc3cccnn3c2-c2ccnc(NC(=O)c3cc[n+]([O-])c(C)c3)c2)ccc1F | 5.32 | 10 | 1.38 | 16 | 703 | 23 | 2 | 13.5 | 0.91 (≈ 2 µM) | 75 | – | – |
| Cc1cc(C(=O)Nc2cc(-c3c(-c4ccc(F)c(C)c4)nc4cccnn34)ccn2)ccn1 | – | – | – | 65 | – | 33.4 | – | – | 0.15 (≈ 0.342 µM) | – | 132 | – |
| Cc1cc(-c2nc3cccnn3c2-c2ccnc(NC(=O)c3cc[n+]([O-])c(C)c3)c2)ccc1F.O=S(=O)(O)O | 5.63 | 10 | 1.38 | – | 2130 | – | 1.67 | 42.6 | – | 190 | – | Insoluble |
| Cc1ccc(C(=O)Nc2cc(-c3c(-c4ccc(F)c(C)c4)nc4cccnn34)ccn2)cn1 | – | – | – | 53 | – | – | – | – | 0.38 (≈ 0.867 µM) | – | – | – |

More lines, now with the values ahead:

| MRT [1] [h] | clearance [2] [mL/min/kg] | Vd [3] [L/kg] | remaining at 20 min, 1 µM [4] [µL/min/mg] | AUC [5] [ng·h/mL] | Retention_time [6] [min] | Tmax [7] [h] | bioavailability [8] [%] | solubility [9, 12] [µg/mL] | Cmax [10] [ng/mL] | Stability [11] [µL/min/mg] | solubility ([9]; buffer) | SMILES |
| --- | --- | --- | --- | --- | --- | --- | --- | --- | --- | --- | --- | --- |
| – | – | – | 23 | – | – | – | – | 2.4 (≈ 5.28 µM) | – | – | – | Cc1cc(-c2nc3cccnn3c2-c2ccnc(NC(=O)c3ccc(C)[n+]([O-])c3)c2)ccc1F |
| – | – | – | 75 | – | – | – | – | 0.75 (≈ 1.77 µM) | – | 177 | – | Cc1cc(-c2nc3cccnn3c2-c2ccnc(NC(=O)c3ccncc3)c2)ccc1F |
| – | – | – | 71 | – | – | – | – | 0.92 (≈ 2.17 µM) | – | – | – | Cc1cc(-c2nc3cccnn3c2-c2ccnc(NC(=O)c3cccnc3)c2)ccc1F |
